Results reported in ChEMBL document CHEMBL5214982, “Identification and Biochemical Characterization of Pyrrolidinediones as Novel Inhibitors of the Bacterial Enzyme MurA” (J Med Chem, 2022).
Calls of active or inactive are those of the source. The calls are words filed in the database; no cut-off is given here.

Experiments:
[1] = biological target: UDP-N-acetylglucosamine 1-carboxyvinyltransferase (Escherichia coli K-12, UniProt P0A749); assay: Inhibition of wild type his tagged Escherichia coli K12 MurA using UDP-N-acetylglucosamine as substrate […] for 15 mins followed by DTT and PEP addition and measured after 30 mins by malachite green based microplate reader analysis
[2] = biological target: UDP-N-acetylglucosamine 1-carboxyvinyltransferase (Escherichia coli K-12) (UniProt P0A749); assay: Inhibition of wild type his tagged Escherichia coli K12 MurA at 20 uM using UDP-N-acetylglucosamine as substrate preincubated with substrate for 30 mins prior to compound addition for 15 mins followed by DTT and PEP addition and measured after 30 mins by malachite green based microplate reader analysis relative to control; settings: time 45.0 min
MRC5 = assay: Cytotoxicity against human MRC5 cells at upto 100 uM incubated for 24 hrs by MTT assay; type: toxicity, cell-based; settings: mrc5, 24 h
Summary of the method: (§1)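 MRC-5 (20,000/well) or HepG2 (25,000/well) seeded, treated next day for 24 h with eight concentrations up to 100 μM (DMSO solutions). Viability by MTT: medium replaced with 0.5 mg/ml MTT in DMEM, cells lysed in DMSO, absorbance at 560 nm. Three independent experiments.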

HepG2 = assay: Cytotoxicity against human HepG2 cells at upto 100 uM incubated for 24 hrs by MTT assay; type: toxicity, cell-based; settings: hepg2, 24 h; summary of the method: as §1
[3] = tested on: UDP-N-acetylglucosamine 1-carboxyvinyltransferase (Escherichia coli K-12), P0A749 [C115D]; assay: Inhibition of […] his tagged Escherichia coli K12 MurA C115D mutant at 2 uM using UDP-N-acetylglucosamine as substrate in presence of DTT and PEP by microplate reader analysis relative to control; settings: time 45.0 min
Summary of the method: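 His-tagged C115D MurA preincubated directly with compounds (no UNAG preincubation) 15 min rt; fosfomycin and test compound each 2 μM final, 2% DMSO. Master mix added: 150 μM UNAG, 150 μM PEP, 2 mM DTT, 25 mM Tris-HCl pH 7.5; 37 °C 30 min. Malachite green/molybdate stop, A625 after 5 min, no-enzyme background subtracted; three independent experiments.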

[4] = biological target: UDP-N-acetylglucosamine 1-carboxyvinyltransferase (Escherichia coli K-12) (UniProt P0A749); assay: Inhibition of wild type his tagged Escherichia coli K12 MurA at 0.2 uM using UDP-N-acetylglucosamine as substrate preincubated with substrate for 15 mins prior to compound addition for 15 mins followed by DTT and PEP addition by dilution assay
Summary of the method: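 His-tagged WT MurA (30 μg) preincubated with 400 μM UNAG for 15 min, then with inhibitor (10 μM) for another 15 min. Mixture diluted 1:50 into master mix of 150 μM UNAG, 150 μM PEP, 2 mM DTT and 25 mM Tris-HCl pH 7.5 (final), giving 0.2 μM inhibitor; incubated 37°C 30 min. Malachite green/molybdate stop, A625 after 5 min, minus no-enzyme blank; three independent experiments.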

[5] = biological target: UDP-N-acetylglucosamine 1-carboxyvinyltransferase (Escherichia coli K-12) (UniProt P0A749); assay: Inhibition of wild type his tagged Escherichia coli K12 MurA at 2 uM using UDP-N-acetylglucosamine as substrate […] for 15 mins followed by DTT and PEP addition and measured after 30 mins by malachite green based microplate reader analysis relative to control; settings: time 45.0 min
[6] = Stability in human plasma assessed as degradation at measured after 4 hrs by HPLC-MS analysis; type: ADME, cell-free; settings: read-out: Drug degradation
[7] = Stability in human plasma assessed as half life at by HPLC-MS analysis; type: ADME, cell-free
[8] = Stability in human S9 fractions assessed as degradation at measured after 2 hrs by HPLC-MS analysis; type: ADME, subcellular, Liver, S9 fraction; settings: read-out: Drug degradation
[9] = Stability in human S9 fractions assessed as half life at by HPLC-MS analysis; type: ADME, subcellular, Liver, S9 fraction

Sequence of UDP-N-acetylglucosamine 1-carboxyvinyltransferase (P0A749 whole entry): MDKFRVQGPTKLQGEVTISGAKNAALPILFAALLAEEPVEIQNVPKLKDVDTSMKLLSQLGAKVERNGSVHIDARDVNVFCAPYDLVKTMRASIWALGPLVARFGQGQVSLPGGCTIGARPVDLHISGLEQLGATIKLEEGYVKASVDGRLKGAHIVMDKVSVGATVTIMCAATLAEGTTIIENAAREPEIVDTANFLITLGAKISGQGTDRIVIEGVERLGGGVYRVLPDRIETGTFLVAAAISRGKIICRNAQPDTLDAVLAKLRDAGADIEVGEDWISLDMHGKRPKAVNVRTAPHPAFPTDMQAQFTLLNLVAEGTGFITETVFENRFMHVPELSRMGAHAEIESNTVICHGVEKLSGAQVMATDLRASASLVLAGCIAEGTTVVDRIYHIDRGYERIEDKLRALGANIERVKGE
Sequence of UDP-N-acetylglucosamine 1-carboxyvinyltransferase (Escherichia coli K-12) (P0A749 whole entry): as above
Sequence of UDP-N-acetylglucosamine 1-carboxyvinyltransferase (Escherichia coli K-12), P0A749 [C115D] (P0A749 whole entry C115D): as the sequence (P0A749 whole entry) above, with C115D counted along it

CCOC(=O)C1=C(O)C(=O)N(c2nc3ccc(C(F)(F)F)cc3s2)C1c1ccc(-c2ccccc2)cc1 (centres undefined)
IC50 [1]: 6.1 µM | inhibition [2]: 70%

CCOC(=O)C1=C(O)C(=O)N(c2nc3ccc(Oc4ccccc4)cc3s2)C1c1ccccc1 (centres undefined)
IC50 [1]: 17 µM | inhibition [2]: 53%

CCOC(=O)C1=C(O)C(=O)N(Cc2ccc(Cl)cc2)C1c1ccc(-c2ccccc2)cc1 (centres undefined)
inhibition [2]: 40%

CCOC(=O)C1=C(O)C(=O)N(c2nc3cc(C)c(C)cc3s2)C1c1ccc(-c2ccccc2)cc1 (centres undefined)
IC50 [1]: 5.8 µM | inhibition [2]: 85%

CCOC(=O)C1=C(O)C(=O)N(c2nc3ccc(Cl)cc3s2)C1c1ccc(Cl)cc1 (centres undefined)
inhibition [2]: 34%

CCOC(=O)C1=C(O)C(=O)N(c2nc3ccc(C)cc3s2)C1c1cccnc1 (centres undefined)
inhibition [2]: 29%

CCOC(=O)C1=C(O)C(=O)N(c2nc3ccc(C)cc3s2)C1c1ccc(-c2ccc(Cl)cc2)o1 (centres undefined)
IC50 [1]: 9.9 µM | inhibition [2]: 75%

CCOC(=O)C1=C(O)C(=O)N(c2nc3ccc(C)cc3s2)C1c1cccc2ccccc12 (centres undefined)
IC50 [1]: 15 µM | inhibition [2]: 54%

CCOC(=O)C1=C(O)C(=O)N(c2nc3ccc(C)cc3s2)C1c1ccccc1-c1cccs1 (centres undefined)
IC50 [1]: 22 µM | inhibition [2]: 50%

CCOC(=O)C1=C(O)C(=O)N(c2nc3ccc(OC)cc3s2)C1c1ccc(-c2ccccc2)cc1 (centres undefined)
IC50 [1]: 22 µM | inhibition [2]: 51%

CCOC(=O)C1=C(O)C(=O)N(c2nc3c(s2)CCCC3)C1c1ccccc1 (centres undefined)
inhibition [2]: 14%

CCOC(=O)C1=C(O)C(=O)N(c2nc3ccc(C)cc3s2)C1c1ccc(-c2ccccc2)cc1 (centres undefined)
IC50 [1]: 8.5 µM | inhibition [2]: 76%

Cc1ccc2nc(N3C(=O)C(O)=C(C(=O)OCCO)C3c3ccc(-c4ccc(Cl)cc4)o3)sc2c1 (centres undefined)
inhibition [2]: 43%

CCOC(=O)C1=C(O)C(=O)N(c2nc3ccc(C)cc3s2)C1c1ccc(-c2ccc(C(F)(F)F)cc2Cl)o1 (centres undefined)
IC50 [1]: 4.8 µM | inhibition [2]: 94%

CCOC(=O)C1=C(O)C(=O)N(c2nc3ccc(Br)cc3s2)C1c1ccc(-c2ccccc2)cc1 (centres undefined)
IC50 [1]: 21 µM | inhibition [2]: 52%

Cc1ccc2nc(N3C(=O)C(O)=C(C(=O)OC(C)(C)C)C3c3ccccc3)sc2c1 (centres undefined)
inhibition [2]: 38%

CCOC(=O)C1=C(O)C(=O)N(c2nc3ccc(Cl)cc3s2)C1c1ccc(-c2ccccc2)cc1 (centres undefined)
Activity (MRC5): Non-Toxic | IC50 [1]: 5.1 µM | Activity (HepG2): Non-Toxic | inhibition [2]: 78%

CCOC(=O)C1=C(O)C(=O)N(c2nc3ccc(C)cc3s2)C1c1ccccc1 (centres undefined)
inhibition [2]: 26%

CCOC(=O)C1=C(O)C(=O)N(c2nc3ccc(C)cc3s2)C1c1ccc(OC)c2ccccc12 (centres undefined)
IC50 [1]: 9.5 µM | inhibition [2]: 74%

CCOC(=O)C1=C(O)C(=O)N(c2nc3ccccc3s2)C1c1ccc(-c2ccccc2)cc1 (centres undefined)
inhibition [2]: 45%

CC(C)(C)OC(=O)C1=C(O)C(=O)N(c2nc3ccc(Cl)cc3s2)C1c1ccccc1 (centres undefined)
inhibition [2]: 38%

CCOC(=O)C1=C(O)C(=O)N(c2nc3ccccc3s2)C1c1ccccc1 (centres undefined)
inhibition [2]: 0%

CCOC(=O)C1=C(O)C(=O)N(c2nc3ccc(C)cc3s2)C1c1cccs1 (centres undefined)
inhibition [2]: 14%

CCOC(=O)C1=C(O)C(=O)N(c2nc3ccc(C)cc3s2)C1c1cc(-c2ccccc2)cs1 (centres undefined)
IC50 [1]: 9.9 µM | inhibition [2]: 72%

CCOC(=O)C1=C(O)C(=O)N(c2nc3ccc(C)cc3s2)C1c1ccco1 (centres undefined)
inhibition [2]: 21%

C[C@@H]1O[C@@H]1P(=O)(O)O [FOSFOMYCIN]
IC50 [1]: 5.3 µM | inhibition [3]: -4% | inhibition [4]: Active | inhibition [5]: 31% | inhibition [2]: 78%

CCOC(=O)C1=C(O)C(=O)N(c2ccc(-c3ccccc3)cc2)C1c1ccccc1 (centres undefined)
inhibition [2]: 19%

COC(=O)C1=C(O)C(=O)N(c2nc3ccc(C)cc3s2)C1c1ccc(-c2ccc(Cl)cc2)o1 (centres undefined)
IC50 [1]: 16 µM | inhibition [2]: 59%

CCOC(=O)C1=C(O)C(=O)N(c2ccccc2)C1c1ccc(-c2ccccc2)cc1 (centres undefined)
inhibition [2]: 13%

CCOC(=O)C1=C(O)C(=O)N(c2nc3c(Cl)cccc3s2)C1c1ccccc1 (centres undefined)
inhibition [2]: 18%

CCOC(=O)C1=C(O)C(=O)N(c2nc3ccc(C)cc3s2)C1c1ccc(-c2ccc(Cl)nn2)cc1 (centres undefined)
inhibition [2]: 36%

CCOC(=O)C1=C(O)C(=O)N(c2ccc(Cl)cc2)C1c1ccc(Cl)cc1 (centres undefined)
inhibition [2]: 14%

CCOC(=O)C1=C(O)C(=O)N(c2nc3c(Cl)cccc3s2)C1c1ccc(-c2ccccc2)cc1 (centres undefined)
IC50 [1]: 7 µM | inhibition [2]: 73%

CCOC(=O)C1=C(O)C(=O)N(c2nc3c(F)cc(F)cc3s2)C1c1ccc(-c2ccccc2)cc1 (centres undefined)
IC50 [1]: 7.5 µM | inhibition [2]: 76%

CCCCNc1ccc(C(=O)OCCN(C)C)cc1 [TETRACAINE]
metabolised at 4 h [6]: 100% | t1/2 [7]: 20 min

CCOC(=O)C1=C(O)C(=O)N(c2nc3ccc(Cl)cc3s2)C1c1ccccc1 (centres undefined)
inhibition [2]: 14%

CCOC(=O)C1=C(O)C(=O)N(c2nc3ccc(C)cc3s2)C1c1ccc2cc(O)ccc2c1 (centres undefined)
inhibition [2]: 43%

CCOC(=O)C1=C(O)C(=O)N(c2nc3ccc(C)cc3s2)C1c1ccccc1-c1ccccc1 (centres undefined)
IC50 [1]: 17 µM | inhibition [2]: 57%

CCOC(=O)C1=C(O)C(=O)N(c2nc3ccc(C)cc3s2)C1c1ccc(O)cc1 (centres undefined)
inhibition [2]: 23%

CCOC(=O)C1=C(O)C(=O)N(c2nc3ccc(C)cc3s2)C1c1nc2ccccc2s1 (centres undefined)
inhibition [2]: 12%

CCOC(=O)C1=C(O)C(=O)N(c2nc3c(ccc4ccccc43)s2)C1c1ccccc1 (centres undefined)
inhibition [2]: 36%

Cc1cccc2sc(N3C(=O)C(O)=C(C(=O)OC(C)(C)C)C3c3ccccc3)nc12 (centres undefined)
IC50 [1]: 11 µM | inhibition [2]: 67%

C[C@]12CC[C@H]3[C@@H](CCC4=CC(=O)CC[C@@]43C)[C@@H]1CC[C@@H]2O [TESTOSTERONE]
metabolised at 2 h [8]: 89% | t1/2 [9]: 5.9 min

CCOC(=O)C1=C(O)C(=O)N(c2nc3c(C)cccc3s2)C1c1ccccc1 (centres undefined)
inhibition [2]: 0%

CCOC(=O)C1=C(O)C(=O)N(c2nc3ccc(C)cc3s2)C1c1ccc(-c2ccccc2)o1 (centres undefined)
inhibition [2]: 37%

CCOC(=O)C1=C(O)C(=O)N(c2nc3c(OC)cccc3s2)C1c1ccc(-c2ccccc2)cc1 (centres undefined)
IC50 [1]: 25 µM | inhibition [2]: 31%

CCOC(=O)C1=C(O)C(=O)N(c2nc3ccc(C)cc3s2)C1c1ccc2ccccc2c1 (centres undefined)
inhibition [2]: 44%
